The source made the active and inactive calls. No cut-off for these calls is given here.
Columns and labels:
[1] = target: T1, Protein cereblon/Bromodomain-containing protein 3/Cullin-4A (Homo sapiens) (UniProt Q15059+Q96SW2+Q13619); assay: Induction of cereblon/cullin 4A-mediated BRD3 degradation in human RS4:11 cells at 1 nM after 3 hrs in presence of NAE inhibitor MLN4924 by Western blot method; format: cell-based
[2] = target: T2, Protein cereblon/Bromodomain-containing protein 4/Cullin-4A (Homo sapiens) (UniProt O60885+Q96SW2+Q13619); assay: Induction of cereblon/cullin 4A-mediated BRD4 degradation in human RS4:11 cells at 1 nM after 3 hrs in presence of proteosome inhibitor MG-132 by Western blot method; format: cell-based
[3] = target: T1, Protein cereblon/Bromodomain-containing protein 3/Cullin-4A (Homo sapiens); assay: Induction of cereblon/cullin 4A-mediated BRD3 degradation in human RS4:11 cells at 1 nM after 3 hrs in presence of proteosome inhibitor MG-132 by Western blot method; format: cell-based
[4] = target: T3, Protein cereblon/Bromodomain-containing protein 2/Cullin-4A (Homo sapiens) (UniProt P25440+Q96SW2+Q13619); assay: Induction of cereblon/cullin 4A-mediated BRD2 degradation in human RS4:11 cells at 1 nM after 3 hrs in presence of proteosome inhibitor MG-132 by Western blot method; format: cell-based
T3 sequence (P25440 whole entry, looked up): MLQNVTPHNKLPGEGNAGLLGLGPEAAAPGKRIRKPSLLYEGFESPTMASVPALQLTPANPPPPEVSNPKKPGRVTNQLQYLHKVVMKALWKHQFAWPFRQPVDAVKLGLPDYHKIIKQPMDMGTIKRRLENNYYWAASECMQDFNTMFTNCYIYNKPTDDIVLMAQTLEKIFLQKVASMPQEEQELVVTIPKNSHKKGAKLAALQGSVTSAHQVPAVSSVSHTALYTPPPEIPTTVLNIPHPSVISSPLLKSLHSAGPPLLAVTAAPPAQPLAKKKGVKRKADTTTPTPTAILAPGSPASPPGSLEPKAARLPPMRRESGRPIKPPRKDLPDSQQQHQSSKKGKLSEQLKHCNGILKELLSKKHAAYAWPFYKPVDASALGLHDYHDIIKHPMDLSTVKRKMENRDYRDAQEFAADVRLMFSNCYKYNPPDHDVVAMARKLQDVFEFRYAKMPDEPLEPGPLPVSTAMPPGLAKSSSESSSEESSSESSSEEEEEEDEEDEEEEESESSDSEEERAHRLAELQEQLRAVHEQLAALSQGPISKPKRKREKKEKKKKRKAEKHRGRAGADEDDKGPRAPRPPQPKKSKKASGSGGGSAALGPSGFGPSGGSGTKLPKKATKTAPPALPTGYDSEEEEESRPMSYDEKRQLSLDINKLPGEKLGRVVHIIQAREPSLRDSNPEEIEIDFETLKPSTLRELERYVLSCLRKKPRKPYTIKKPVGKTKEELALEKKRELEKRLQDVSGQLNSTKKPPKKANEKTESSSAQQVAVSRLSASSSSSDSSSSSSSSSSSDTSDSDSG
T3 sequence (Q13619 whole entry, looked up): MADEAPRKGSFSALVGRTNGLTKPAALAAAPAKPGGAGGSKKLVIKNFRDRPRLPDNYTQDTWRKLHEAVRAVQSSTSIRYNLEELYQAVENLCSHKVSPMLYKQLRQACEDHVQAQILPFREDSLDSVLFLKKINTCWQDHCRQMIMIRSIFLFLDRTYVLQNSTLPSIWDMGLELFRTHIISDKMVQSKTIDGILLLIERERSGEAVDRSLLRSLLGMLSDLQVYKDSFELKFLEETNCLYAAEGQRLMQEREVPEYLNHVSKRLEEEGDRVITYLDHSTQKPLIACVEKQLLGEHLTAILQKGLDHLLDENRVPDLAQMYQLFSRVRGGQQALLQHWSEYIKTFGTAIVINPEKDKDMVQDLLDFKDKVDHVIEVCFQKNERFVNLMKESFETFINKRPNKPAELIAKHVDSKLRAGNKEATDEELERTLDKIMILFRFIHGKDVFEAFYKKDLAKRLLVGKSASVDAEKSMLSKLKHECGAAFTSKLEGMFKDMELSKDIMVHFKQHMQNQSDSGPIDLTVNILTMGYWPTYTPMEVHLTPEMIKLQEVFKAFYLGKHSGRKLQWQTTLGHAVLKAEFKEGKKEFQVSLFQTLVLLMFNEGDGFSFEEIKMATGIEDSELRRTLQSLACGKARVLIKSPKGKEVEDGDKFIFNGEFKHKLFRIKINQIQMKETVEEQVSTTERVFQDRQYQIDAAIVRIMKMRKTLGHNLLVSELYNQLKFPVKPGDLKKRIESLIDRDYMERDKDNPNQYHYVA
T3 sequence (Q96SW2 whole entry, looked up): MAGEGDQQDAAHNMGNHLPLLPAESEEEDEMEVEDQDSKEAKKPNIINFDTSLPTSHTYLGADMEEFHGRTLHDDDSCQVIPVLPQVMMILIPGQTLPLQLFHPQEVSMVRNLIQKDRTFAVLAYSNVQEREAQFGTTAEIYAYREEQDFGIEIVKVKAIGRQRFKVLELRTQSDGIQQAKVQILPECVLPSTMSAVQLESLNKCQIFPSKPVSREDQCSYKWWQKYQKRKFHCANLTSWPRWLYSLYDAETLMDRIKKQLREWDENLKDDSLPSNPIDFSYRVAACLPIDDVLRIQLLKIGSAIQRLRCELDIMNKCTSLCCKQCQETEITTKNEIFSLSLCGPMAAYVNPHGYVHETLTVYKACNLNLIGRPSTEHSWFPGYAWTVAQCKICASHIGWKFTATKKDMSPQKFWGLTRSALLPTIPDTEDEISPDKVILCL

[5] = target: T3, Protein cereblon/Bromodomain-containing protein 2/Cullin-4A (Homo sapiens); assay: Induction of cereblon/cullin 4A-mediated BRD2 degradation in human RS4:11 cells at 1 nM after 3 hrs in presence of cereblon inhibitor lenalidomide by Western blot method; format: cell-based
[6] = organism: Homo sapiens; assay: Induction of cereblon/cullin 4A-mediated BET degradation in human RS4:11 cells assessed as downregulation of c-myc protein level at 0.1 nM after 24 hrs by Western blot method; format: cell-based
Method in brief: (§1)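 RS4;11 cells (2 × 10⁶/well) treated for 24 h at the indicated concentrations. Lysed in RIPA with protease inhibitors and immunoblotted for BRD2, BRD3, BRD4, c-Myc and PARP, with GAPDH as loading control.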

[7] = target: T2, Protein cereblon/Bromodomain-containing protein 4/Cullin-4A (Homo sapiens); assay: Induction of cereblon/cullin 4A-mediated BRD4 degradation in human RS4:11 cells at 1 nM after 3 hrs in presence of cereblon inhibitor lenalidomide by Western blot method; format: cell-based
[8] = target: T1, Protein cereblon/Bromodomain-containing protein 3/Cullin-4A (Homo sapiens); assay: Induction of cereblon/cullin 4A-mediated BRD3 degradation in human RS4:11 cells at 1 nM after 3 hrs in presence of cereblon inhibitor lenalidomide by Western blot method; format: cell-based
[9] = target: T3, Protein cereblon/Bromodomain-containing protein 2/Cullin-4A (Homo sapiens); assay: Induction of cereblon/cullin 4A-mediated BRD2 degradation in human RS4:11 cells at 1 nM after 3 hrs in presence of NAE inhibitor MLN4924 by Western blot method; format: cell-based
[10] = target: T2, Protein cereblon/Bromodomain-containing protein 4/Cullin-4A (Homo sapiens); assay: Induction of cereblon/cullin 4A-mediated BRD4 degradation in human RS4:11 cells at 1 nM after 3 hrs in presence of NAE inhibitor MLN4924 by Western blot method; format: cell-based
[11] = target: T2, Protein cereblon/Bromodomain-containing protein 4/Cullin-4A (Homo sapiens); assay: Induction of cereblon/cullin 4A-mediated BRD4 degradation in human RS4:11 cells at 1 nM after 3 hrs in presence of BET inhibitor 4-((3-Cyclopropyl-1-ethyl-1H-pyrazol-5-yl)amino)-7-(3,5-dimethylisoxazol-4-yl)-6-methoxy-N-methyl-9H-pyrimido[4,5-b]-indole-2-carboxamide by Western blot method; format: cell-based
[12] = target: T3, Protein cereblon/Bromodomain-containing protein 2/Cullin-4A (Homo sapiens); assay: Induction of cereblon/cullin 4A-mediated BRD2 degradation in human RS4:11 cells at 0.1 nM after 24 hrs by Western blot method; format: cell-based; method in brief: as §1
[13] = target: T3, Protein cereblon/Bromodomain-containing protein 2/Cullin-4A (Homo sapiens); assay: Induction of cereblon/cullin 4A-mediated BRD2 degradation in human RS4:11 cells after 3 hrs by Western blot method; format: cell-based
Method in brief: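 RS4;11 cells (2 × 10⁶/well) treated for 3 h at the indicated concentrations. Lysed in RIPA with protease inhibitors and immunoblotted for BRD2, BRD3 and BRD4 with specific antibodies.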

[14] = system: RS4-11; assay: Induction of cell cycle arrest in human RS4:11 cells after 24 hrs by propidium iodide staining based flow cytometry; format: functional
Method in brief: (§2)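 RS4;11 or MOLM-13 cells treated with compound for 24 h, then analyzed by flow cytometry. Cell cycle read by propidium iodide staining and apoptosis by annexin V/propidium iodide staining.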

[15] = system: MOLM-13; assay: Induction of cell cycle arrest in human MOLM13 cells after 24 hrs by propidium iodide staining based flow cytometry; format: functional; method in brief: as §2
[16] = system: RS4-11; assay: Induction of apoptosis in human RS4:11 cells at 3 to 10 nM after 24 hrs by Annexin-V/propidium iodide staining based flow cytometry; format: functional, cell-based; method in brief: as §2
[17] = system: MOLM-13; assay: Induction of apoptosis in human MOLM13 cells at 3 to 10 nM after 24 hrs by Annexin-V/propidium iodide staining based flow cytometry; format: functional, cell-based; method in brief: as §2
[18] = system: RS4-11; assay: Antitumor activity against human RS4:11 cells xenografted in SCID mouse assessed as tumor growth regression at 5 mg/kg, iv […] administered every other day three times per week for 3 weeks relative to control; format: functional
Method in brief: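 SCID mice given 5×10⁶ RS4;11 cells in 50% Matrigel subcutaneously on the dorsal side, one tumor per mouse. Randomized at ~100 mm³, then dosed 5 mg/kg iv every other day, three times a week for 3 weeks. Tumors measured by caliper 2–3 times/week, V = LW²/2. Body weight recorded 2–3 times/week and daily toxicity checks made.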

[19] = system: Mus musculus; assay: Toxicity in SCID mouse xenografted with human RS4:11 cells assessed as body weight loss at 5 mg/kg, iv […] administered every other day three times per week for 3 weeks; format: organism-based; details: in vivo, 504 h
Method in brief: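 SCID mice carried subcutaneous dorsal RS4;11 xenografts (5 × 10⁶ cells in 50% Matrigel). Once tumors reached ∼100 mm³, mice were randomized to treatment or vehicle. Dosing was 5 mg/kg iv every other day, three times weekly, for 3 weeks. Animals were checked daily for toxicity and weighed 2–3 times weekly during treatment, then at least weekly afterward.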

[20] = system: Mus musculus; assay: In vivo induction of cereblon/cullin 4A-mediated BRD3 degradation in tumor of SCID mouse xenografted with human RS4:11 cells at 5 mg/kg, iv administered as single dose measured after 24 hrs by Western blot method; format: functional, organism-based
Method in brief: (§3)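 SCID mice bearing subcutaneous RS4;11 tumors received a single 5 mg/kg iv dose. Sacrificed at 1, 3, 6 and 24 h, with vehicle controls at 6 h, two mice per time point. Tumors ground in liquid nitrogen and lysed in CHAPS buffer, then immunoblotted for BRD2/3/4, c-Myc, PARP/cleaved PARP and caspase-3/cleaved caspase-3. Actin served as loading control.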

[21] = system: Mus musculus; assay: In vivo induction of cereblon/cullin 4A-mediated BET degradation in tumor of SCID mouse xenografted with human RS4:11 cells assessed as downregulation of c-Myc level at 5 mg/kg, iv administered as single dose measured up to 6 hrs by Western blot method; format: functional, organism-based; method in brief: as §3
[22] = system: Mus musculus; assay: Increase in caspase-3 cleavage in tumor of SCID mouse xenografted with human RS4:11 cells at 5 mg/kg administered as single dose measured up to 6 hrs by Western blot method; format: functional, organism-based; method in brief: as §3
[23] = Drug metabolism in mouse liver microsomes assessed as metabolite m1 formation at 10 uM after 20 to 40 mins in presence of beta-NADPH […]; format: ADME, microsome
[24] = Drug metabolism in mouse liver microsomes assessed as N-butyl-4-(3-cyclopropyl-1-ethyl-1H-pyrazol-5-ylamino)-7-(3,5-dimethylisoxazol-4-yl)-6-methoxy-9H-pyrimido[4,5-b]indole-2-carboxamide formation at 10 uM after 20 to 40 mins in presence of beta-NADPH […]; format: ADME, microsome
[25] = Drug metabolism in mouse liver microsomes assessed as 4-(3-cyclopropyl-1H-pyrazol-5-ylamino)-7-(3,5-dimethylisoxazol-4-yl)-N-(5-(2-(2,6-dioxopiperidin-3-yl)-1-oxoisoindolin-4-yl)pentyl)-6-methoxy-9H-pyrimido[4,5-b]indole-2-carboxamide formation at 10 uM after 20 to 40 mins in presence of beta-NADPH […]; format: ADME, microsome

T1 sequence (Q13619 whole entry, looked up): as the sequence (Q13619 whole entry, looked up) above
T1 sequence (Q15059 whole entry, looked up): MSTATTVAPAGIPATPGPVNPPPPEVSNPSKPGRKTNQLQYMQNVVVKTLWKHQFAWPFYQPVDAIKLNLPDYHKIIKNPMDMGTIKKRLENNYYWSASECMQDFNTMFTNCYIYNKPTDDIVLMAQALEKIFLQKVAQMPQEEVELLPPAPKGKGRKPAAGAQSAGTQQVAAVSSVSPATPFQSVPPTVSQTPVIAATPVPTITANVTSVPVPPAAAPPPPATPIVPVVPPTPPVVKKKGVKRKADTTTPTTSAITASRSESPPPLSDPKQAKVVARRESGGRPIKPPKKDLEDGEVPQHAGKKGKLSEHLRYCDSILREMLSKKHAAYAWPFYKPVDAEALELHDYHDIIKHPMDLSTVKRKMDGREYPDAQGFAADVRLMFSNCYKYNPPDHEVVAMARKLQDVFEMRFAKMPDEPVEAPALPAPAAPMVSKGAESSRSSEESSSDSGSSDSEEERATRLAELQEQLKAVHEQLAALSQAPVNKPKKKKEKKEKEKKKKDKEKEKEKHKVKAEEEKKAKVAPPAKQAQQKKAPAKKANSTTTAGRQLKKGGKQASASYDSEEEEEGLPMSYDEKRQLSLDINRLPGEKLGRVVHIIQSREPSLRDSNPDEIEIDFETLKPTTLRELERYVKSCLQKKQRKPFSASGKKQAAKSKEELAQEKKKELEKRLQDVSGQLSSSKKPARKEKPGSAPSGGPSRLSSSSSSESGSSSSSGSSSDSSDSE
T1 sequence (Q96SW2 whole entry, looked up): as the sequence (Q96SW2 whole entry, looked up) above

Activity [1]: inactive
Activity [2]: inactive
Activity [3]: inactive
Activity [4]: inactive
Activity [5]: inactive
Activity [7]: inactive
Activity [8]: inactive
Activity [9]: inactive
Activity [10]: inactive
Activity [11]: inactive
Activity [12]: Active
Activity [13]: Dose-dependent effect
Drug metabolism [23]: Metabolite_Detected
Drug metabolism [24]: Metabolite_Detected
Drug metabolism [25]: Metabolite_Detected
SMILES: CCn1nc(C2CC2)cc1Nc1nc(C(=O)NCCCCCc2cccc3c2CN(C2CCC(=O)NC2=O)C3=O)nc2[nH]c3cc(-c4c(C)noc4C)c(OC)cc3c12 (stereo not given)
Activity [6]: Active
Activity [14]: Dose-dependent effect
Activity [15]: Dose-dependent effect
Activity [16]: Active
Activity [17]: Active
Activity [18]: >90%
Activity [19]: Non-Toxic
Activity [20]: Active
Activity [21]: Active
Activity [22]: Active

— ChEMBL document CHEMBL4219021, “Discovery of a Small-Molecule Degrader of Bromodomain and Extra-Terminal (BET) Proteins with Picomolar Cellular Potencies and Capable of Achieving Tumor Regression” (J Med Chem, 2018)
